# High-throughput results (PubChem BioAssay)
# Shown are actives, neighbours in structure and some others; about 1.3% of the full set was active somewhere.
# LEDGF integ inh: blocks HIV-1 LEDGF/p75-dependent DNA integration. AID 743269. inhibition, % at 3.7 µM. 0.64% of 370,000 active. TR-FRET IN-LEDGF/p75 DNA integration, Eu/Cy5;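 active = inhibition above the screen-wide mean plus 3 SD, cut at about 13% in these data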;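 also: signal is the Cy5 over europium emission ratio at 671 and 618 nm; 0% = plate median of compound wells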
# TDP2 absorb: blocks human TDP2 phosphodiesterase activity; AID 720702; recombinant TDP2, T5PNP hydrolysis, p-nitrophenol absorbance 415 nm; inhibition, % at 12.8 µM; 0.34% of 370,000 active;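 active = inhibition above the mean of all tested compounds plus 3 SD, set per campaign, cut at about 25% in these data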;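 also: 0% = DMSO with enzyme and 100% = buffer with substrate but no TDP2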
#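 Incubation: 2 h at 37 °C; Test system: recombinant human TDP2; Quantity: enzyme 120 nM; Read-out basis: percent inhibition; Medium: 50 mM Tris-HCl pH 7.5 with Mg2+, KCl, DTT, BSA; Repeats: single replicate; Compound: 12.8 µM single point, 1% DMSO; Signal: epi absorbance; Reagent: 5 mM T5PNP chromogenic substrate; Benchmarks: no-enzyme high, DMSO-plus-enzyme low.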
# UCH37 inh: human UCH37 deubiquitinating enzyme inhibition. Q9Y5K5. purified proteasome/UCH37, Ub-AMC cleavage fluorescence. inhibition, % (concentration not given with the values). 0.33% of 330,000 active. AID 588478;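 active = mean inhibition over replicate wells above about 20%, limit read from the data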;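 also: 0% = compound-free wells with enzyme and 100% = wells lacking proteasome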
# Target sequence (Q9Y5K5 whole entry, looked up): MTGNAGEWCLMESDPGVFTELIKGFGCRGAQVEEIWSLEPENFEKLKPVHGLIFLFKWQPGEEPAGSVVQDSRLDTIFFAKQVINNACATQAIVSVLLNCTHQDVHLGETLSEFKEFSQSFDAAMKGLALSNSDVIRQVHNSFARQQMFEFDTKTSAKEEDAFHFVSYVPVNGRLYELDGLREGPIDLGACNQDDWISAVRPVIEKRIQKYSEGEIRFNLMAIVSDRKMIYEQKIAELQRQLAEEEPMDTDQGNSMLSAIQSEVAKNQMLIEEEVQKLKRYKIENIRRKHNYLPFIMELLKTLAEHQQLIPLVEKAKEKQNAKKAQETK
#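 Material: human UCH37 enzyme supplied as purified proteasome complex. Measure: % inhibition of Ub-AMC cleavage fluorescence. Medium: pH 7.4 Tris-HCl (50 mM) with ovalbumin, ATP-MgCl2, DTT. Times: 30 min preincubation with enzyme, 25 min cleavage at room temperature. Detection: AMC fluorescence intensity at 355/460 nm.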
# NSD2 HMT inh: inhibitors of human histone methyltransferase NSD2 | AID 743445 | 0.54% of 310,000 active | NSD2 peptide methylation, AlphaScreen, 120 min | inhibition, % at 12.5 µM; in the data active = inhibition above about 50%
# CASP6 VEID inh: blocks human caspase-6 cleavage activity | P55212 | purified caspase-6, Z-VEID-R110 cleavage fluorescence | inhibition, % at 12.5 µM | 0.53% of 350,000 active;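 active = mean inhibition across replicates at least about 35%, with every replicate also reaching that limit, limit read from the data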;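 also: 0% = median of neutral control wells and 100% = no fluorescence left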
# Target sequence (P55212 24-179 limits assumed): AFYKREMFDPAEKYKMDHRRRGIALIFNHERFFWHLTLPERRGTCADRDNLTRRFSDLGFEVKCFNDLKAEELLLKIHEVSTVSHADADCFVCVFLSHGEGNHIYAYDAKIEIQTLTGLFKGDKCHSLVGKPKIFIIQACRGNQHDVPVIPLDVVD
# Target sequence (P55212 194-293 limits assumed): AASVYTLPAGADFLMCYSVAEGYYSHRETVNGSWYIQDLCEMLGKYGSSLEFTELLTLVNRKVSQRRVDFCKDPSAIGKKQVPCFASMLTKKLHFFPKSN
# UCH37 confirm: reconfirmed inhibitor of human deubiquitinase UCH37 | 27% of 480 active | AID 624100 | shares compounds with UCH37 inh | inhibition, % at 20 µM | Proteasome-bound UCH37, Ub-AMC cleavage fluorescence;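 active = average inhibition over replicates above about 50%, so the earlier screening hit is confirmed, limit read from the data; inactive = the rest, counted as false positives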;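 also: based on cleavage rate fitted by regression over a 30 min kinetic read; 0% = proteasome plus Ub-AMC and 100% = Ub-AMC without proteasome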
# CASP1 counter: blocks human caspase-1 in a selectivity counter-screen; shares compounds with CASP6 VEID inh; purified caspase-1, Z-YVAD-R110 cleavage fluorescence; activity change, negative = inhibition, % at 35 µM; 100 tested, under 10 active; AID 743289;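 active = compounds lowering fluorescence whose fitted half-maximal concentration is no more than twice their top tested dose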
# TDP2 confirm: human TDP2 inhibition, confirmation. shares compounds with TDP2 absorb. recombinant human TDP2, absorbance read-out. inhibition, % at 12.8 µM. 22% of 1,100 active. AID 743263; in the data active = inhibition above about 25%;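 also: 0% = vehicle with enzyme and 100% = no enzyme buffer only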
# IN multimer act: counter-screen for LEDGF/p75 integration inhibitors: HIV-1 integrase multimerization activators | shares compounds with LEDGF integ inh | TR-FRET HIV-1 integrase multimerization, biochemical | activation, % at 7.7 µM | 17% of 2,000 active | AID 1053131; in the data active = activation above about 8.9%
# TRFRET interf: TR-FRET optical interference, LEDGF/p75 integration counter-screen | AID 1053135 | inhibition, % at 7.7 µM | shares compounds with LEDGF integ inh | TR-FRET optical interference counterscreen, HIV-1 IN multimerization | 2,000 tested, under 10 active;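 active = inhibition above the mean over all tested compounds plus 3 SD, which no compound reached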;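 also: 0% = integrase with antibodies and DMSO and 100% = antibodies without integrase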
# IN-LEDGF confirm: LEDGF/p75-dependent HIV-1 integration inhibition, confirmation. shares compounds with LEDGF integ inh. TR-FRET LEDGF/p75-dependent HIV-1 integration, biochemical. inhibition, % at 3.7 µM. 36% of 2,000 active. AID 1053136; in the data active = inhibition above about 14%
# Alpha artifact: interferes with AlphaScreen signal, flagging NSD2 false positives | shares compounds with NSD2 HMT inh | AlphaScreen artifact counterscreen, preloaded methylated H4 peptide | AC35, µM (doses to about 10 µM), without a hit: at the top dose activity change, negative = signal loss | 9.4% of 1,500 active; call rule not given here
# * = called active by the depositor; · = no result shown; + = active, no number.
SMILES,LEDGF integ inh,TDP2 absorb,UCH37 inh,NSD2 HMT inh,CASP6 VEID inh,UCH37 confirm,TDP2 confirm,IN multimer act,TRFRET interf,IN-LEDGF confirm,Alpha artifact,others
O=C(O)C1CCCCC1C(=O)Nc1cccc(Br)c1 (configuration not stated),5.2,-13.2,2.6,·,75.1*,·,·,·,·,·,·,CASP1 counter=-2.0
Nc1cc2c(cc1Br)[nH]c(=O)c1ccccc12,-2.4,14.5,·,·,42.4*,·,·,·,·,·,·,CASP1 counter=5.7
Cc1ccc(N2CC(C(=O)Nc3ccc(S(=O)(=O)N4CCCC4)cc3)CC2=O)cc1 (configuration not stated),0.5,-6.9,0.1,-1.0,·,·,·,·,·,·,·,
COCCCn1c(C)cc(C(=O)COC(=O)CCc2nc3ccccc3c(=O)[nH]2)c1C,2.9,8.3,5.1,2.5,2.7,·,·,·,·,·,·,
CC(C)(C)c1cc(C=NNC(=O)C[n+]2ccccc2)cc(C(C)(C)C)c1O,·,·,4.6,·,·,·,·,·,·,·,·,
O=C(c1ccccc1)N1CCN(Cc2ccccc2)CC1,4.4,12.1,-0.5,1.5,·,·,·,·,·,·,·,
Oc1ccc(N=Nc2ccccc2-c2nn[nH]n2)c(O)c1,19.3*,17.2,26.9*,18.0,14.0,25.8,·,17.9*,-63.6,8.9,·,
O=C(CNC(=O)C(c1ccccc1)c1ccccc1)NN=Cc1ccc2c(c1)OCO2,·,·,-1.0,·,·,·,·,·,·,·,·,
Cc1cc(OC(F)F)ccc1NC(=S)NCCc1ccccc1,2.1,-13.9,5.0,14.2,1.9,·,·,·,·,·,·,
Cc1ccc(C=Nc2sc3c(c2C#N)CCC3)o1,·,·,5.2,·,·,·,·,·,·,·,·,
FC(F)(F)C1=Nc2cccc3cccc(c23)N1,78.7*,6.2,56.9*,10.1,-0.3,4.5,·,57.1*,-205.2,57.0*,·,
CC(=O)Nc1ccc(C(C)=NNC(=O)CN(c2ccccc2Br)S(C)(=O)=O)cc1,·,·,1.8,·,·,·,·,·,·,·,·,
CCC(CNc1cc(OC)cc2cccnc12)NC1CCCCC1 (configuration not stated),57.9*,79.1*,37.3*,79.7*,70.5*,54.0*,24.7*,6.3,-22.1,75.9*,·,
CC(=NNC(=O)CSCc1ccc([N+](=O)[O-])cc1)c1ccccc1,·,·,-0.4,·,·,·,·,·,·,·,·,
CCN1/C(=C/C(C)=C/c2sc3ccccc3[n+]2CC)Sc2ccccc21,2.6,-9.4,27.6*,112.4*,15.5,22.5,·,·,·,·,5.45µM*,
O=C(NN=c1c(=O)c2ccccc2c1=O)c1ccccc1,9.0,57.0*,79.3*,2.3,·,76.6*,78.0*,·,·,·,·,
Cc1c(NC(=O)C(C)OC(=O)c2ccc([N+](=O)[O-])s2)c(=O)n(-c2ccccc2)n1C (configuration not stated),8.2,43.7*,77.1*,115.0*,93.5*,27.0,31.8*,·,·,·,-2.2%,CASP1 counter=4.2
CN1CCC/C1=C/C=C1\SC(=S)NC1=O,17.6*,5.8,35.3*,52.8*,17.6,33.7,·,17.0*,-60.9,-2.3,2.3%,
NS(=O)(=O)c1ccc(N=Nc2ccc(=O)[nH]c2O)cc1,11.4,1.9,31.9*,109.6*,70.5*,14.6,·,·,·,·,-6.2%,
CC(=O)N(C1=C(Cl)C(=O)c2ccccc2C1=O)C1CCCCC1,10.9,57.0*,44.1*,·,16.6,53.7*,46.7*,·,·,·,·,
CC(C)=CCC1=C(OCC(=O)O)C(=O)c2ccccc2C1=O,25.1*,47.3*,80.7*,127.0*,·,39.0,66.6*,3.5,-12.4,56.5*,-1.9%,
Cc1ccc(OCC(=O)c2cc(C)c(C)cc2C)c([N+](=O)[O-])n1,2.8,-6.6,-4.9,-1.0,·,·,·,·,·,·,·,
CCCCNC1=CC(=O)C(=O)c2ccccc21,5.1,15.6,49.0*,140.5*,28.1,36.6,·,·,·,·,-2.5%,
CC(=O)Nc1ccc(S(=O)(=O)/N=C2\C(=O)c3ccccc3C([O-])=C2n2cc[n+](-c3ccccn3)c2)cc1,5.0,37.0*,56.5*,46.0,68.3*,58.3*,23.4,·,·,·,·,
O=C(O)c1ccccc1NS(=O)(=O)c1ccc(NN=Cc2ccc(F)cc2)c([N+](=O)[O-])c1,·,·,10.9,-3.5,·,·,·,·,·,·,·,
SMILES,LEDGF integ inh,TDP2 absorb,UCH37 inh,NSD2 HMT inh,CASP6 VEID inh,UCH37 confirm,TDP2 confirm,IN multimer act,TRFRET interf,IN-LEDGF confirm,Alpha artifact,others
Cc1ccc(NC2=C(NCCO)C(=O)c3ccccc3C2=O)cc1,9.3,43.5*,26.2*,65.2*,·,2.1,39.5*,·,·,·,·,
CCN(CCCc1ccccc1)CCCc1ccccc1,1.1,-8.2,1.0,·,·,·,·,·,·,·,·,
CC(=NN=c1sc2ccccc2n1C)c1ccc(N2CCOCC2)cc1,·,·,4.9,·,·,·,·,·,·,·,·,
CON=C(CS(=O)Cc1ccccc1Cl)c1ccc(Cl)cc1Cl (configuration not stated),·,·,3.0,·,·,·,·,·,·,·,·,
O=C(NC1=C(NC2CCS(=O)(=O)C2)C(=O)c2ccccc2C1=O)c1ccccc1 (configuration not stated),24.8*,27.9*,62.3*,109.0*,95.2*,59.8*,36.5*,1.2,-4.3,41.5*,-1.4%,
Cc1oc2c(cc(NS(=O)(=O)c3ccc(C(C)C)cc3)c3ccccc32)c1C(=O)O,3.4,3.4,·,19.7,39.4*,·,·,·,·,·,·,CASP1 counter=12.1
O=C1C=C(N2CCOCC2)c2ccccc2C1=O,22.3*,64.7*,97.4*,+,99.7*,130.5*,86.5*,3.1,-11.0,72.3*,-1.9%,
Cn1c(=O)c2ccccc2n(Cc2ccccc2F)c1=O,2.1,-0.1,0.4,-5.1,·,·,·,·,·,·,·,
O=C(CNC(=O)C1COc2ccccc2O1)NN=Cc1ccc([N+](=O)[O-])cc1 (configuration not stated),·,·,7.1,·,·,·,·,·,·,·,·,
O=C(NN=Cc1c[nH]c2ccccc12)c1sc2ccccc2c1Cl,·,·,1.7,·,·,·,·,·,·,·,·,
COc1ccc(C(C[N+](=O)[O-])c2c(C)[nH]n(-c3ccccc3)c2=O)cc1 (configuration not stated),25.4*,75.0*,77.1*,92.3*,26.4,7.4,68.8*,5.2,-18.6,21.8*,-3.2%,
COc1cc(C=NNC(=O)Cn2nnc3ccccc32)cc(OC)c1OC,·,·,4.7,·,·,·,·,·,·,·,·,
CCOc1ccccc1-c1cc(C(=O)NN=Cc2ccc3c(c2)OCO3)c2ccccc2n1,·,·,-6.0,·,·,·,·,·,·,·,·,
